A selection: hits, their analogues and other compounds. The true share with any hit is near 3.4%.
CHRM1 agonist: human M1 muscarinic receptor agonists, primary screen, Fluo-8 calcium fluorescence, CHO-K1 cells, HTS; CHO-K1 hM1, agonist mode; 0% DMSO, 100% acetylcholine EC100; AID 588814, 2011; activation, % at 3 µM; Muscarinic acetylcholine receptor M1 (Homo sapiens), P11229; 360,000 compounds, 0.33% hits;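 active means activation above the run's mean compound activation plus 3 SD, cut at about 16% in these data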;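 further: peak over basal fluorescence ratio within a 140 s kinetic read after compound addition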
Target sequence (P11229 whole entry, looked up): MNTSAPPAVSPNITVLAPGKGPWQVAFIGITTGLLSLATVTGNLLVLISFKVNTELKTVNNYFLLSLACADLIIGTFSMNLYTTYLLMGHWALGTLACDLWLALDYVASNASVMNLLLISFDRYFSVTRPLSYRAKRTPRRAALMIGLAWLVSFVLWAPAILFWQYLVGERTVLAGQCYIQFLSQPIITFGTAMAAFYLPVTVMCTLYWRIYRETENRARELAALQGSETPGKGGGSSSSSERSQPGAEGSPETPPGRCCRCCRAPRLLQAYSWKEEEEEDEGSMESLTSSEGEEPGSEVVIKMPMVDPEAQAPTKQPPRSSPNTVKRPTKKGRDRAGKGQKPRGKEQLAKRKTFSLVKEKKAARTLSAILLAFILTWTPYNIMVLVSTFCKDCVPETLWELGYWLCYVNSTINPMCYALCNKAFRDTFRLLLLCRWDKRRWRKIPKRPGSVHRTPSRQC
TAAR1 antagonist: human TAAR1 antagonists, primary screen, Fluo-8 calcium fluorescence, CHO RD-HGA16 cells | Trace amine-associated receptor 1 (Homo sapiens), Q96RJ0 | antagonist | inhibition, % at 3 µM | 360,000 compounds, 1.5% hits;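 active means inhibition above a per-plate cutoff, the mean inhibition of test compounds on that plate plus 3 SD, cut at about 49% in these data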
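Test system: CHO RD-HGA16 cells bearing hTAAR1 | Reagent: β-PEA, EC80 | Compound dosing: 3 µM, single point | Schedule: Dye loading 75 min at 37 °C, then 30 min room temperature | Signal: Calcium fluorescence with Fluo-8 | Evaluation: Percent inhibition of PEA-evoked calcium signal, max/basal emission ratio | Control set: DMSO-only wells and EC80 β-PEA-stimulated wells | Repeats: Singlicate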
TAAR1 agonist: human TAAR1 agonists, primary screen, Fluo-8 calcium fluorescence, CHO RD-HGA16 cells | AID 624467, 2012 | vehicle wells 0%, saturating PEA agonist 100% | 360,000 compounds, 0.99% hits | activation, % at 3 µM;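 active means activation above the mean activation of all test compounds in the run plus 3 SD, cut at about 38% in these data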
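Assay system – CHO-derived RD-HGA16 cells with stable Gα16 and human TAAR1 · Compound dosing – one-point dosing at 3 µM (nominal) · Incubation – 17-24 h seeding, 75 min 37 °C dye, 30 min RT · Measured by – kinetic Fluo-8 calcium fluorescence · Control set – DMSO vehicle as 0%, PEA at EC100 as 100% · Repeats – single well for each compound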
M1 PAM: human M1 muscarinic receptor positive allosteric modulators, primary screen, CHO-K1 cells, Fluo-8 calcium fluorescence, 1536-well; CHO-K1 hM1, ACh EC20; 0% = ACh EC20, 100% = maximal ACh; AID 588819, 2011; Muscarinic acetylcholine receptor M1 (Homo sapiens), P11229; 360,000 compounds, 0.088% hits; activation, % at 3 µM; in the data active means activation above about 19%, passing the limit was not always enough
M1 antag: human M1 muscarinic receptor antagonists, primary screen, CHO-K1 cells, Fluo-8 calcium fluorescence, 1536-well. inhibition, % at 3 µM. 360,000 compounds, 1.3% hits. Muscarinic acetylcholine receptor M1 (Homo sapiens), P11229. CHO-K1 hM1, ACh EC80 antagonist. AID 588852, 2011;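 active means percent inhibition above its own plate's cutoff, namely the mean of that plate's compound wells plus 3 SD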;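 further: peak over basal fluorescence ratio during 140 s after agonist addition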
Large screens that a line does not name were inactive.

Cc1c(NC(=O)/C(=C/c2cccs2)c2cccs2)c(=O)n(-c2ccccc2)n1C	M1 antag 54
Cc1cccc(OCC(=O)N2CCN(c3nnc(-c4ccccc4)c4ccccc34)CC2)c1	M1 antag 57
CCCCN1/C(=C/c2cccc[n+]2C)Sc2cc(NC(C)=O)ccc21	none
COc1ccc2nc(-c3ccccc3)cc(C(=O)OCC(=O)N3CCCCC3)c2c1	TAAR1 antagonist 56
COc1cc(/C=C/C(=O)c2ccc([N+](=O)[O-])o2)ccc1O	none
CCCNC(=O)C1(C)CCN(C(=O)c2ccc(C)c(F)c2)C1 (stereo unspecified)	none
COc1cccc(CNC(=O)COC(=O)/C=C/c2ccc(SC)cc2)c1	none
CCN(CC)CCn1c2c(c(SCC(=O)Nc3cccc(C(C)=O)c3)nc1=O)CCCC2	M1 antag 61
Cc1ccc(S(=O)(=O)N2CCN(C(=O)COC(=O)CCOc3ccc(C(C)(C)C)cc3)CC2)cc1	M1 antag 34.3
N#Cc1cc([N+](=O)[O-])ccc1N1CCN(c2ccccc2O)CC1	TAAR1 antagonist 52
COc1ccccc1C(=O)NNC(=S)NC(=O)c1ccco1	TAAR1 agonist 40.0
COc1cc(NC(=O)c2ccco2)c(OC)cc1NC(=O)Nc1ccccc1Cl	M1 antag 30
COc1ccccc1C(=O)N1CCC2CCN(C(=O)c3ccccc3)C2C1 (stereo unspecified)	none (no result: CHRM1 agonist, M1 PAM, M1 antag)
COc1ccc(/C=N/Nc2nonc2N)cc1	none
CC(=O)C1=C(C)N(CC(C)C)C(=S)NC1c1ccc(Br)cc1 (stereo unspecified)	none (no result: CHRM1 agonist, M1 PAM, M1 antag)
CCOC(=O)C(NCc1ccc(OC)cc1)(NC(C)=O)C(F)(F)F (stereo unspecified)	none
CC(C)C[C@H]1CN([C@@H](Cc2ccc(O)cc2)CN2CCC[C@H]2CN2C(=O)C(=O)NC[C@@H]2Cc2ccccc2)C(=O)C(=O)N1CC1CCCCCC1	none (no result: CHRM1 agonist, M1 PAM, M1 antag)
C[C@@H]1CN([C@@H](C)CO)C(=O)CCCn2nncc2CO[C@H]1CN(C)C(=O)Nc1ccc(N2CCN(C)CC2)cc1	none (no result: CHRM1 agonist, M1 PAM, M1 antag)
N#Cc1ccccc1OCC(=O)NC1CCCCCC1	none
C=CCC[C@H](Cc1ccc(F)cc1)C(=O)OC[C@@H](NC(=O)[C@@H](CC=C)CC(=O)N[C@@H](CO)Cc1ccccc1)C(C)(C)C	TAAR1 antagonist 51
O=C(OCCO)c1c(-c2ccccc2)oc2c1C(OCCO)CCC2 (stereo unspecified)	none (no result: CHRM1 agonist, M1 PAM, M1 antag)
Fc1cccc(Cc2noc(CN3CCCN(C4Cc5ccccc5C4)CC3)n2)c1	M1 antag 93
CCc1nc2ccc(C(=O)Nc3cccc(NS(C)(=O)=O)c3)cn2c1N(C)CCCc1ccccc1	M1 antag 41
COc1cc(CCN=Cc2cccc(OC)c2O)c([N+](=O)[O-])cc1OC	none (no result: CHRM1 agonist, M1 PAM, M1 antag)
COc1ccc(OCCOC(=O)Nc2ccccc2)cc1	M1 antag 31
Cc1ccc(C(CNS(=O)(=O)c2ccccc2)N2CCN(C)CC2)cc1 (stereo unspecified)	M1 PAM 25.0
Cc1cc(NCCc2ccccc2F)n2ncnc2n1	TAAR1 agonist 38
Cc1oc(-c2ccccc2F)nc1CS(=O)(=O)CC(=O)NCCCc1ccccc1	none
O=C(Nc1ccccc1)c1nc[nH]c1C(=O)NCCCNC(=O)c1[nH]cnc1C(=O)Nc1ccccc1	TAAR1 antagonist 54
NC(CCc1ccccc1)c1csc(NC(=O)NCCc2ccccc2)n1 (stereo unspecified)	none
Cn1nnnc1SCC(=O)N1c2ccccc2Sc2ccc(Cl)cc21	M1 antag 30
O=C(Nc1ccncc1)c1cccc(F)c1	none
CC(C)(C)OC(=O)NCCCCCNC(=O)c1nc[nH]c1C(=O)NCCCCCNC(=O)OC(C)(C)C	TAAR1 antagonist 69, M1 antag 44
N#Cc1nc(-c2cccs2)oc1NCc1ccc(Cl)cc1	TAAR1 antagonist 50
CCc1nc2c(OCc3cc(Cl)cc(Cl)c3)cccn2c1N(C=O)Cc1ccccc1	none
CCc1nc2ccc(C(=O)Nc3cccc(OCC(=O)N(C)C)c3)cn2c1N(C=O)Cc1ccc(OC)cc1	none
COC(=O)C1=C(C)N(Cc2cccc(C(F)(F)F)c2)C(=NCc2ccccc2C(F)(F)F)NC1c1cccc(C(F)(F)F)c1 (stereo unspecified)	none (no result: CHRM1 agonist, M1 PAM, M1 antag)
COc1cc(C=C2C(=O)C=CC2=O)ccc1O	TAAR1 agonist 43 (no result: CHRM1 agonist, M1 PAM, M1 antag)
Nc1ccccc1SC1CC(=O)N(c2ccc3c(c2)OCCO3)C1=O (stereo unspecified)	none
COCCC(=O)N1CCC(n2nccc2NC(=O)CCc2ccccc2)CC1	none
CC(=O)Nc1cc(-c2ccccc2N(C)C)cn2c(-c3ccccc3)cnc12	none
CCC[N+]1(CC#CCC(c2ccccc2)c2ccccc2)CCCCC1	M1 antag 63
COCCCN1C(=O)C(CC(=O)NC2CC2)CC(C(=O)N2CCOCC2)=C1C (stereo unspecified)	none
CC1CCN(C(=O)c2[nH]cnc2C(=O)NCCCCCNC(=O)OC(C)(C)C)CC1	none
COc1cccc(C(C(=O)NC2CCCC2)N2CCN(c3ncccc3C#N)CC2)c1OC (stereo unspecified)	none (no result: CHRM1 agonist, M1 PAM, M1 antag)
O=C1C2C3C=CC(C3)C2C(=O)N1c1cccc(-c2nc3ccccc3o2)c1 (stereo unspecified)	none
CN(C)CC(O)COC(c1ccc(Cl)cc1)c1ccc(Cl)cc1 (stereo unspecified)	M1 antag 41
CCC1CCCCN1CCCNC(=O)CSc1nc2nc(C)c(Cc3ccccc3Cl)c(C)n2n1 (stereo unspecified)	M1 antag 51
CN(C)C(=O)c1cccc(-c2cnc3c(NC=O)cc(-c4ccc(N(C)C)cc4)cn23)c1	none
CC(C)CCN1C(=O)c2cccc3c(N)ccc(c23)C1=O	CHRM1 agonist 151, TAAR1 antagonist 78, TAAR1 agonist 149, M1 antag 70
COc1ccc(-c2cc(C(=O)Nc3c(C)n(C)n(-c4ccccc4)c3=O)c3ccccc3n2)cc1OC	TAAR1 antagonist 54.6
Cc1ccc(C)c(OCCCN2CCc3ccccc3C2)c1	TAAR1 agonist 39
CN(C)CCC#CC1(O)c2ccccc2-c2ccccc21	M1 antag 66
O=S1(=O)CC(N2CCCC2)CN1Cc1cn(Cc2ccc(Cl)cc2)nn1 (stereo unspecified)	none (no result: CHRM1 agonist, M1 PAM, M1 antag)

Screening data from PubChem.
